Data published in ChEMBL document CHEMBL2029337, “Synthesis and antimicrobial activities of structurally novel S,S'-bis(heterosubstituted) disulfides” (Bioorg Med Chem Lett, 2012).
Converted amounts (≈) assume the structure as drawn. The source made the active and inactive calls. No cut-off for these calls is given here.

Columns and labels:
[1] = tested on: Staphylococcus aureus; assay: Antibacterial activity against methicillin-susceptible Staphylococcus aureus ATCC 25923 […] by agar dilution method; type: functional
[2] = tested on: Bartonella sp.; assay: Antibacterial activity against Bartonella ssp. […] by agar dilution method; type: functional
[3] = Antibacterial activity against Francisella tularensis subspecies holarctica LVS after 48 hrs by broth dilution method; type: functional, Francisella tularensis subsp. holarctica LVS
[4] = tested on: Staphylococcus aureus; assay: Antibacterial activity against methicillin-resistant Staphylococcus aureus ATCC 43300 […] by agar dilution method; type: functional
[5] = tested on: Escherichia coli; assay: Antibacterial activity against Escherichia coli K-12 […] by agar dilution method; type: functional, organism-based
[6] = tested on: Staphylococcus aureus; assay: Antibacterial activity against methicillin-resistant Staphylococcus aureus ATCC 43300 assessed as growth inhibition at 20 ug after 24 hrs by agar-diffusion assay in presence of iPrSSiPr; type: functional, organism-based
Method in brief: (§1)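 Kirby-Bauer well diffusion on an MRSA lawn (0.5 McFarland suspension swabbed onto tryptic soy agar). Four test agents sat in wells equidistant from a centre well holding 1 mg of additive in DMSO; a DMSO-only centre well served as vehicle control. After overnight incubation at 37 °C, the inhibition zones were examined for size or shape change.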

[7] = tested on: Staphylococcus aureus; assay: Antibacterial activity against methicillin-resistant Staphylococcus aureus ATCC 43300 assessed as growth inhibition at 20 ug after 24 hrs by agar-diffusion assay in presence of GSH; type: functional, organism-based; method in brief: as §1
[8] = tested on: Staphylococcus aureus; assay: Antibacterial activity against methicillin-resistant Staphylococcus aureus ATCC 43300 assessed as growth inhibition at 20 ug after 24 hrs by agar-diffusion assay in presence of lysine; type: functional, organism-based; method in brief: as §1
[9] = tested on: Staphylococcus aureus; assay: Antibacterial activity against methicillin-resistant Staphylococcus aureus ATCC 43300 assessed as growth inhibition at 20 ug after 24 hrs by agar-diffusion assay in presence of valine; type: functional, organism-based; method in brief: as §1
[10] = tested on: Staphylococcus aureus; assay: Antibacterial activity against methicillin-resistant Staphylococcus aureus ATCC 43300 assessed as growth inhibition at 20 ug after 24 hrs by agar-diffusion assay in presence of PPh3; type: functional, organism-based; method in brief: as §1
[11] = tested on: Staphylococcus aureus; assay: Antibacterial activity against methicillin-resistant Staphylococcus aureus ATCC 43300 assessed as growth inhibition at 20 ug after 24 hrs by agar-diffusion assay in presence of glycine; type: functional, organism-based; method in brief: as §1
[12] = tested on: Staphylococcus aureus; assay: Antibacterial activity against methicillin-resistant Staphylococcus aureus ATCC 43300 assessed as growth inhibition at 20 ug after 24 hrs by agar-diffusion assay in presence of CoA; type: functional, organism-based; method in brief: as §1
[13] = tested on: Staphylococcus aureus; assay: Antibacterial activity against methicillin-resistant Staphylococcus aureus ATCC 43300 assessed as growth inhibition at 20 ug after 24 hrs by agar-diffusion assay in presence of cystine; type: functional, organism-based

## c1ccc(OSSOc2ccccc2)cc1
[1]
  MIC: 2 µg/mL (≈ 7.99 µM)
[2]
  Activity: inactive
[3]
  MIC: 1 µg/mL (≈ 3.99 µM)
[4]
  MIC: 2 µg/mL (≈ 7.99 µM)
[5]
  Activity: inactive

## C[C@H](c1ccccc1)N(Cc1ccccc1)SSN(Cc1ccccc1)[C@H](C)c1ccccc1
[1]
  MIC: 16 µg/mL (≈ 33 µM)
[2]
  Activity: inactive
[3]
  MIC: 16 µg/mL (≈ 33 µM)
[4]
  MIC: 64 µg/mL (≈ 132 µM)
[5]
  Activity: inactive

## CCC(C)NSSNC(C)CC (stereo not drawn)
[1]
  MIC: 16 µg/mL (≈ 76.8 µM)
[2]
  Activity: inactive
[3]
  MIC: 8 µg/mL (≈ 38.4 µM)
[4]
  MIC: 16 µg/mL (≈ 76.8 µM)
[5]
  Activity: inactive

## CC(COSSOCC(C)c1ccccc1)c1ccccc1 (racemic)
[1]
  MIC: 16 µg/mL (≈ 47.8 µM)
[2]
  Activity: inactive
[3]
  MIC: 8 µg/mL (≈ 23.9 µM)
[4]
  MIC: 16 µg/mL (≈ 47.8 µM)
[5]
  Activity: inactive

## C=CCN(CC=C)SSN(CC=C)CC=C
[1]
  MIC: 1 µg/mL (≈ 3.9 µM)
[2]
  Activity: inactive
[3]
  MIC: 16 µg/mL (≈ 62.4 µM)
[4]
  MIC: 0.5 µg/mL (≈ 1.95 µM)
[5]
  Activity: inactive

## CC(C)[C@@H]1CC[C@@H](C)C[C@H]1OSSO[C@@H]1C[C@H](C)CC[C@H]1C(C)C
[1]
  MIC: 8 µg/mL (≈ 21.4 µM)
[2]
  Activity: inactive
[3]
  MIC: 4 µg/mL (≈ 10.7 µM)
[4]
  MIC: 16 µg/mL (≈ 42.7 µM)
[5]
  Activity: inactive

## CC1CCC(C(C)C)C(OSSOC2CC(C)CCC2C(C)C)C1 (racemic)
[1]
  MIC: 8 µg/mL (≈ 21.4 µM)
[2]
  Activity: inactive
[3]
  MIC: 4 µg/mL (≈ 10.7 µM)
[4]
  MIC: 16 µg/mL (≈ 42.7 µM)
[5]
  Activity: inactive

## CCC(C)OSSOC(C)CC (stereo not drawn)
[1]
  MIC: 16 µg/mL (≈ 76.1 µM)
[2]
  Activity: inactive
[3]
  MIC: 16 µg/mL (≈ 76.1 µM)
[4]
  MIC: 8 µg/mL (≈ 38 µM)
[5]
  Activity: inactive

## CCCCOSSOCCCC
[1]
  MIC: 0.25 µg/mL (≈ 1.19 µM)
[2]
  Activity: inactive
[3]
  MIC: 4 µg/mL (≈ 19 µM)
[4]
  MIC: 8 µg/mL (≈ 38 µM)
[5]
  Activity: inactive

## c1ccc(NSSNc2ccccc2)cc1
[1]
  MIC: 4 µg/mL (≈ 16.1 µM)
[2]
  Activity: inactive
[3]
  MIC: 0.5 µg/mL (≈ 2.01 µM)
[4]
  MIC: 4 µg/mL (≈ 16.1 µM)
[5]
  Activity: inactive

## CC(C)NSSNC(C)C
[1]
  MIC: 32 µg/mL (≈ 177 µM)
[2]
  Activity: inactive
[3]
  MIC: 2 µg/mL (≈ 11.1 µM)
[4]
  MIC: 32 µg/mL (≈ 177 µM)
[5]
  Activity: inactive

## C=CC(=O)O[C@H]1C(=O)N(SC)[C@H]1c1ccccc1Cl
[6]
  growth inhibition (GI): Active
[7]
  growth inhibition (GI): inactive
[8]
  growth inhibition (GI): Active
[9]
  growth inhibition (GI): Active
[10]
  growth inhibition (GI): Active
[11]
  growth inhibition (GI): Active
[12]
  growth inhibition (GI): inactive
[13]
  growth inhibition (GI): inactive

## CC[C@H](C)OSSO[C@@H](C)CC
[1]
  MIC: 16 µg/mL (≈ 76.1 µM)
[2]
  Activity: inactive
[3]
  MIC: 16 µg/mL (≈ 76.1 µM)
[4]
  MIC: 32 µg/mL (≈ 152 µM)
[5]
  Activity: inactive

## CCCCNSSNCCCC
[1]
  MIC: 8 µg/mL (≈ 38.4 µM)
[2]
  Activity: inactive
[3]
  MIC: 4 µg/mL (≈ 19.2 µM)
[4]
  MIC: 32 µg/mL (≈ 154 µM)
[5]
  Activity: inactive

## CCCCSSSSCCCC
[1]
  MIC: 64 µg/mL (≈ 264 µM)
[2]
  Activity: inactive
[3]
  MIC: 4 µg/mL (≈ 16.5 µM)
[4]
  MIC: 32 µg/mL (≈ 132 µM)
[5]
  Activity: inactive

## CCCOSSOCCC
[1]
  MIC: 32 µg/mL (≈ 176 µM)
[2]
  Activity: inactive
[3]
  MIC: 16 µg/mL (≈ 87.8 µM)
[4]
  MIC: 32 µg/mL (≈ 176 µM)
[5]
  Activity: inactive
